Measurements published in ChEMBL document CHEMBL1806394, “Synthesis, in vitro evaluation and molecular docking studies of new triazole derivatives as antifungal agents” (2011).
Converted amounts (≈) assume the structure as drawn.

Assays:
Format in all cases: functional
Candida parapsilosis = test: Antifungal activity against Candida parapsilosis by micro-broth dilution method; conditions: Lodderomyces parapsilosis
How it was run: (§1)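 MIC80 determined by broth microdilution following NCCLS methods. C. albicans SC5314 and Y0109 and C. neoformans BLS108 served as quality-control strains and were included in every assay. Fluconazole, itraconazole, voriconazole and amphotericin B were run as positive controls.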

Candida albicans [1] = test: Antifungal activity against Candida albicans SC5314 by micro-broth dilution method; how it was run: as §1
Trichophyton rubrum = test: Antifungal activity against Trichophyton rubrum by micro-broth dilution method; how it was run: as §1
Cryptococcus neoformans = test: Antifungal activity against Cryptococcus neoformans BLS108 by micro-broth dilution method; how it was run: as §1
Candida tropicalis = test: Antifungal activity against Candida tropicalis by micro-broth dilution method; how it was run: as §1
Candida albicans [2] = test: Antifungal activity against Candida albicans Y0109 by micro-broth dilution method; how it was run: as §1
Aspergillus fumigatus = test: Antifungal activity against Aspergillus fumigatus by micro-broth dilution method; how it was run: as §1
Kluyveromyces marxianus = test: Antifungal activity against Candida kefyr by micro-broth dilution method

| MIC80 (Candida parapsilosis) [µg/mL] | MIC80 (Candida albicans [1]) [µg/mL] | MIC80 (Trichophyton rubrum) [µg/mL] | MIC80 (Cryptococcus neoformans) [µg/mL] | MIC80 (Candida tropicalis) [µg/mL] | MIC80 (Candida albicans [2]) [µg/mL] | MIC80 (Aspergillus fumigatus) [µg/mL] | MIC80 (Kluyveromyces marxianus) [µg/mL] | Structure (SMILES) |
| --- | --- | --- | --- | --- | --- | --- | --- | --- |
| 0.0625 (≈ 0.114 µM) | 0.0625 (≈ 0.114 µM) | > 64 | > 64 | 1 (≈ 1.83 µM) | 0.0625 (≈ 0.114 µM) | > 64 | 16 (≈ 29.2 µM) | COc1cccc(C(=O)Nc2ccc(-n3cnn(CC(O)(Cn4cncn4)c4ccc(F)cc4F)c3=O)cc2)c1 (single isomer, unassigned) |
| 0.0625 (≈ 0.117 µM) | 0.0625 (≈ 0.117 µM) | 16 (≈ 29.9 µM) | 64 (≈ 120 µM) | 0.0625 (≈ 0.117 µM) | 1 (≈ 1.87 µM) | > 64 | 4 (≈ 7.47 µM) | O=C(Nc1ccc(-n2cnn(CC(O)(Cn3cncn3)c3ccc(F)cc3F)c2=O)cc1)c1ccc(F)cc1 (single isomer, unassigned) |
| 0.0156 (≈ 0.0291 µM) | 0.0625 (≈ 0.117 µM) | 16 (≈ 29.9 µM) | 64 (≈ 120 µM) | 0.0625 (≈ 0.117 µM) | 4 (≈ 7.47 µM) | > 64 | 1 (≈ 1.87 µM) | O=C(Nc1ccc(-n2cnn(CC(O)(Cn3cncn3)c3ccc(F)cc3F)c2=O)cc1)c1ccccc1F (single isomer, unassigned) |
| 1 (≈ 1.81 µM) | 1 (≈ 1.81 µM) | > 64 | 0.0625 (≈ 0.113 µM) | 1 (≈ 1.81 µM) | 1 (≈ 1.81 µM) | > 64 | 1 (≈ 1.81 µM) | O=C(Nc1ccc(-n2cnn(CC(O)(Cn3cncn3)c3ccc(F)cc3F)c2=O)cc1)c1ccc(Cl)cc1 (single isomer, unassigned) |
| 0.00024 (≈ 0.000435 µM) | 0.00024 (≈ 0.000435 µM) | > 64 | 16 (≈ 29 µM) | 1 (≈ 1.81 µM) | 0.00024 (≈ 0.000435 µM) | > 64 | 4 (≈ 7.25 µM) | O=C(Nc1ccc(-n2cnn(CC(O)(Cn3cncn3)c3ccc(F)cc3F)c2=O)cc1)c1cccc(Cl)c1 (single isomer, unassigned) |
| 0.0156 (≈ 0.0266 µM) | 0.0625 (≈ 0.107 µM) | > 64 | > 64 | 0.25 (≈ 0.426 µM) | 0.0625 (≈ 0.107 µM) | > 64 | 4 (≈ 6.82 µM) | O=C(Nc1ccc(-n2cnn(CC(O)(Cn3cncn3)c3ccc(F)cc3F)c2=O)cc1)c1ccc(Cl)cc1Cl (single isomer, unassigned) |
| 16 (≈ 26.8 µM) | 4 (≈ 6.71 µM) | > 64 | > 64 | 16 (≈ 26.8 µM) | 16 (≈ 26.8 µM) | > 64 | 64 (≈ 107 µM) | O=C(Nc1ccc(-n2cnn(CC(O)(Cn3cncn3)c3ccc(F)cc3F)c2=O)cc1)c1cccc(Br)c1 (single isomer, unassigned) |
| 1 (≈ 1.68 µM) | 1 (≈ 1.68 µM) | > 64 | 16 (≈ 26.8 µM) | 4 (≈ 6.71 µM) | 4 (≈ 6.71 µM) | > 64 | > 64 | O=C(Nc1ccc(-n2cnn(CC(O)(Cn3cncn3)c3ccc(F)cc3F)c2=O)cc1)c1ccccc1Br (single isomer, unassigned) |
| 1 (≈ 1.83 µM) | 1 (≈ 1.83 µM) | > 64 | > 64 | 4 (≈ 7.31 µM) | 1 (≈ 1.83 µM) | > 64 | 16 (≈ 29.2 µM) | COc1ccc(C(=O)Nc2ccc(-n3cnn(CC(O)(Cn4cncn4)c4ccc(F)cc4F)c3=O)cc2)cc1 (single isomer, unassigned) |
| 1 (≈ 1.66 µM) | 0.25 (≈ 0.416 µM) | 4 (≈ 6.65 µM) | > 64 | 64 (≈ 106 µM) | 1 (≈ 1.66 µM) | > 64 | > 64 | O=C(Nc1ccc(-n2cnn(CC(O)(Cn3cncn3)c3ccc(F)cc3F)c2=O)cc1)c1ccc(OC(F)(F)F)cc1 (single isomer, unassigned) |
| 0.25 (≈ 0.47 µM) | 0.0625 (≈ 0.118 µM) | > 64 | > 64 | 1 (≈ 1.88 µM) | 0.0625 (≈ 0.118 µM) | > 64 | 16 (≈ 30.1 µM) | Cc1ccc(C(=O)Nc2ccc(-n3cnn(CC(O)(Cn4cncn4)c4ccc(F)cc4F)c3=O)cc2)cc1 (single isomer, unassigned) |
| 0.0625 (≈ 0.118 µM) | 0.0625 (≈ 0.118 µM) | > 64 | > 64 | 1 (≈ 1.88 µM) | 0.0625 (≈ 0.118 µM) | > 64 | > 64 | Cc1cccc(C(=O)Nc2ccc(-n3cnn(CC(O)(Cn4cncn4)c4ccc(F)cc4F)c3=O)cc2)c1 (single isomer, unassigned) |
| 0.0156 (≈ 0.0293 µM) | 0.25 (≈ 0.47 µM) | > 64 | > 64 | 1 (≈ 1.88 µM) | 0.0625 (≈ 0.118 µM) | > 64 | > 64 | Cc1ccccc1C(=O)Nc1ccc(-n2cnn(CC(O)(Cn3cncn3)c3ccc(F)cc3F)c2=O)cc1 (single isomer, unassigned) |
| 0.25 (≈ 0.458 µM) | 0.25 (≈ 0.458 µM) | > 64 | 64 (≈ 117 µM) | 0.25 (≈ 0.458 µM) | 0.25 (≈ 0.458 µM) | > 64 | 4 (≈ 7.33 µM) | Cc1ccc(C(=O)Nc2ccc(-n3cnn(CC(O)(Cn4cncn4)c4ccc(F)cc4F)c3=O)cc2)cc1C (single isomer, unassigned) |
| 0.0625 (≈ 0.115 µM) | 0.0625 (≈ 0.115 µM) | > 64 | > 64 | 1 (≈ 1.83 µM) | 0.0625 (≈ 0.115 µM) | > 64 | 64 (≈ 117 µM) | Cc1ccc(C(=O)Nc2ccc(-n3cnn(CC(O)(Cn4cncn4)c4ccc(F)cc4F)c3=O)cc2)c(C)c1 (single isomer, unassigned) |
| 4 (≈ 7.15 µM) | 0.0039 (≈ 0.00697 µM) | > 64 | > 64 | 1 (≈ 1.79 µM) | 1 (≈ 1.79 µM) | > 64 | > 64 | CCCc1ccc(C(=O)Nc2ccc(-n3cnn(CC(O)(Cn4cncn4)c4ccc(F)cc4F)c3=O)cc2)cc1 (single isomer, unassigned) |
| 0.0625 (≈ 0.109 µM) | 0.0156 (≈ 0.0272 µM) | > 64 | > 64 | 0.25 (≈ 0.436 µM) | 0.0156 (≈ 0.0272 µM) | > 64 | > 64 | CCCCc1ccc(C(=O)Nc2ccc(-n3cnn(CC(O)(Cn4cncn4)c4ccc(F)cc4F)c3=O)cc2)cc1 (single isomer, unassigned) |
| > 64 | 4 (≈ 6.81 µM) | > 64 | > 64 | > 64 | > 64 | > 64 | > 64 | CCCCCc1ccc(C(=O)Nc2ccc(-n3cnn(CC(O)(Cn4cncn4)c4ccc(F)cc4F)c3=O)cc2)cc1 (single isomer, unassigned) |
| 0.0625 (≈ 0.109 µM) | 0.0625 (≈ 0.109 µM) | 4 (≈ 6.97 µM) | 64 (≈ 112 µM) | 0.25 (≈ 0.436 µM) | 1 (≈ 1.74 µM) | > 64 | > 64 | CC(C)(C)c1ccc(C(=O)Nc2ccc(-n3cnn(CC(O)(Cn4cncn4)c4ccc(F)cc4F)c3=O)cc2)cc1 (single isomer, unassigned) |
| 4 (≈ 7.15 µM) | 4 (≈ 7.15 µM) | > 64 | > 64 | 4 (≈ 7.15 µM) | 4 (≈ 7.15 µM) | > 64 | > 64 | CC(C)c1ccc(C(=O)Nc2ccc(-n3cnn(CC(O)(Cn4cncn4)c4ccc(F)cc4F)c3=O)cc2)cc1 (single isomer, unassigned) |
| > 64 | > 64 | > 64 | > 64 | > 64 | > 64 | > 64 | > 64 | O=C(/C=C/c1ccc(F)cc1)Nc1ccc(-n2cnn(CC(O)(Cn3cncn3)c3ccc(F)cc3F)c2=O)cc1 (single isomer, unassigned) |
